Screening results as filed in PubChem BioAssay.
Compounds with a hit are over-represented: about 4.3% of the library has one in this group of screens.
RAM inhibit: inhibitors of the yeast RAM network. S. cerevisiae dse1pr::URA3 reporter, 5-FOA growth OD615, 2 d; analog-sensitive cbk1-as2 kinase mutant strain. AID 868. 1.8% of 190,000 active. inhibition, % at 50 µM;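 active means inhibition above a set limit, 3 SD over mean compound inhibition, cut at about 8.4% in these data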;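 further: 0% = DMSO-only wells with no growth and 100% = 10 µM 1-NA-PP1 full growth; inhibition rescues growth on 5-FOA so higher OD means more RAM inhibition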
Yeast life ext: yeast lifespan extension; S. cerevisiae growth with nicotinamide, OD615; deaD strain in restrictive glucose medium; inhibition of the nicotinamide effect, % at 10 µM; 0.68% of 130,000 active; AID 775;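 active means inhibition above a set limit, placed 3 SD over the median of all compounds, cut at about 26% in these data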;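 further: 0% = nicotinamide-treated wells and 100% = cells grown without nicotinamide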
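Buffer or medium: CSMM-D glucose medium, restrictive; test system: modified budding yeast, DeaD strain; compound: single dose 10 µM compound, 0.25% DMSO; schedule: culture preincubation 4 h, compound exposure 48 h, both 30 °C; detection: optical density (absorbance) at 615 nm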
BB579 growth dn: reduces growth of yeast BB579 in restrictive medium. S. cerevisiae BB579 growth, OD615, 48 h. inhibition, % at 10 µM. 0.51% of 140,000 active. AID 804;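 active means inhibition above a set limit, 3 SD over the mean compound inhibition, cut at about 44% in these data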
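Test system: DeaD yeast strain BB579 / Buffer or medium: restrictive glucose-based CSMM-D medium / Doses: single 10 µM dose / Schedule: 4 h cell preincubation, 48 h compound exposure, 30 °C humidified / Technique: culture absorbance at 615 nm / Controls: amphotericin B positive control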
WT yeast gro inh: growth inhibition of WT yeast, mitochondrial fusion screen | inhibition, % at 10 µM | 2.1% of 190,000 active | mitochondrial fusion phenotypic screen, WT strain | AID 1362; in the data active means inhibition above about 58%; tested in S. cerevisiae
Starred values were filed as active, the others as inactive; . = not tested or not shown.

SMILES	RAM inhibit	Yeast life ext	BB579 growth dn	WT yeast gro inh
N#Cc1c2nc3ccccc3nc2n2cc(NC(=O)c3ccc(F)cc3)ccc12	9.8*	-2	-20	8
COc1ccc2cc(C(=O)C3CCCN(C(=O)CCc4cnn(C)c4)C3)ccc2c1 (centres undefined)	3	.	.	-7
O=S(=O)(NC(=S)NC1CCCCC1)c1cccs1	2	.	.	-10
C=CCOc1ccc(C2N3CC4(CC)CN2CC(CC)(C3)C4=O)cc1 (centres undefined)	0	7	-29	20
CCOc1ccc(N2C(=O)/C(=C/c3ccccc3)N=C2SC)cc1	2	.	.	-14
COc1cccc(NC(=O)CSc2ncnc3c2cnn3Cc2ccccc2)c1	8.4*	0	-70	15
CCn1c(=O)c(C(=O)Nc2ccsc2C(=O)OC)c(O)c2ccccc21	2	9	-9	9
Cc1cccnc1NC(=O)c1c(O)c2ccccc2n(C)c1=O	-1	1	-9	-2
COc1ccc(/C=C(\NC(=O)c2ccccc2)C(=O)NCCC(=O)O)cc1	3	.	.	-10
COc1cccc(N/C(SCc2cccc([N+](=O)[O-])c2)=C(/C#N)C(N)=O)c1	8.5*	.	.	8
COc1ccc(NC(=O)c2cc3ccccc3o2)cc1	1	-11	-30	5
CCOc1cc(C(=O)CCC(=O)OCC(=O)Nc2ccc(C)c(S(=O)(=O)N(C)C)c2)ccc1O	4	.	.	0
COc1ccc(/C=C(\C#N)C(=O)N2CCOCC2)cc1Br	2	48*	-14	-6
CCc1cccc(CC)c1NC(=S)NC(C)c1ccccc1 (centres undefined)	0	0	11	60*
O=C(O)C1CCN(C(=O)COc2ccc(Br)cc2)CC1	1	.	.	-6
COc1ccc(C(=O)N(c2ccc(OC)cc2)S(=O)(=O)c2cccs2)cc1	6	0	3	74*
O=C(Nc1ncccc1O)c1cccc(S(=O)(=O)N2CCc3ccccc32)c1	1	-5	-8	69*
CC1CCCN(S(=O)(=O)c2ccc(C(=O)Nc3ccccc3-c3nc4ccccc4[nH]3)cc2)C1 (centres undefined)	9.8*	3	-44	0
CCNC(=S)NNC(=O)c1cc(-c2ccc(OC)cc2)nc2ccccc12	2	2	3	68*
O=C(COc1ccc(Cl)cc1Cl)NCC(=O)N/N=C/c1c[nH]c2ccccc12	9.8*	2	-18	-1
COc1ccccc1/C=C(/C(=O)OCC(=O)Nc1ccccc1C)c1ccccc1	4	-1	-27	49
Cc1ccc(NC(=S)N/N=C/c2c(C)[nH]c3ccccc23)cc1	8	.	.	96*
Clc1ccc(COn2c(-c3ccc(Cl)cc3)nc3ccccc32)cc1	9.1*	-19	-48	-7
CN1N=C(c2ccc(Cl)cc2)CC(c2ccc(Cl)cc2)C1=O (centres undefined)	2	.	.	65*
COc1ccc(-c2ccc(-c3noc(C)n3)c(OC)n2)cc1	4	-23	-40	0
SMILES	RAM inhibit	Yeast life ext	BB579 growth dn	WT yeast gro inh
N#Cc1c(NC(NC(=O)c2ccco2)C(=O)c2ccccc2)sc2c1CCCC2 (centres undefined)	3	-2	-41	62*
CCN1C(=O)c2cccc3c(NS(=O)(=O)c4ccc(NC(C)=O)cc4)ccc1c23	4	-8	-29	-8
Clc1ccc(Sc2oc(/C=N/n3cnnc3)cc2Br)cc1	3	-7	-2	19
CCOC(=O)c1sc(NC(=O)Nc2cccc(Cl)c2)cc1C	9.0*	3	-54	67*
O=C(c1ccc(Br)o1)N(Cc1ccccc1)Cc1ccccc1	0	1	-8	79*
CCOc1ccc(-c2[nH]ncc2Oc2cccc(OC)c2)c(O)c1	-1	-24	86*	40
C(=N\n1cnnc1)/c1cccc(Oc2ccccc2)c1	1	-12	5	46
O=C(COC(=O)c1cc([N+](=O)[O-])ccc1NCCO)NCc1cccs1	11*	.	.	-34
CC(=O)Nc1ccc(C(=O)OCc2ccccc2Br)cc1	8.8*	.	.	76*
COc1ccccc1OCCN(C#N)c1nc(N(C)C)nc(N(C)C)n1	0	.	.	14
Oc1ccc2ccccc2c1/C=N/c1nccs1	1	75*	-41	16
CCn1c(=O)c(C(=O)NNS(=O)(=O)c2ccc(C)cc2)c(O)c2ccccc21	1	32*	-15	9
CCOc1cc(/C=C\[N+](=O)[O-])ccc1OCC(=O)Nc1ccccc1C	0	92*	-42	-8
CC(=NCCc1c(C)[nH]c2ccc(OC(F)(F)F)cc12)C1=C(O)CC(c2ccccc2)CC1=O (centres undefined)	5	.	.	0
COc1cc(/C=C2\SC(=S)N(Nc3ccccc3)C2=O)ccc1O	1	-5	-16	86*
O=C(O)CCCn1cc(NC(=O)c2c(F)cccc2F)cn1	1	.	.	23
O=C(CCNC(=O)c1ccccc1Cl)Nc1ccc(Cl)c(C(F)(F)F)c1	5	-4	-10	-3
COc1ccc(-c2csc(NC(=S)NC(=O)c3ccco3)n2)cc1	1	.	.	0
CC(C)c1nc(N2CCN(C(=O)c3ccco3)CC2)c2c3c(sc2n1)CCCC3	1	-16	-37	81*
COc1ccc(CNC(=O)CCN2C(=S)NC(C)(C)CC2C)cc1 (centres undefined)	0	.	.	-8
COCC1CCN(Cc2nc(-c3ccc(OC)cc3)no2)CC1	1	.	.	7
CCCc1cc(=O)oc2cc(OCc3cccc(OC)c3)c(Cl)cc12	11*	2	-4	9
CCCc1cc(=O)oc2cc(C)c(CN3CCCC3)c(O)c12	0	35*	-21	-19
FC(F)(F)c1cc(-c2ccco2)nc(N2CCN(Cc3ccccc3)CC2)n1	0	-14	-27	64
CC(=O)c1ccc(-n2nnnc2SCC(=O)Nc2cccc(NC(=O)c3ccco3)c2)cc1	7	-12	-33	73*
SMILES	RAM inhibit	Yeast life ext	BB579 growth dn	WT yeast gro inh
CN(c1cccc(NC(=O)c2cccc([N+](=O)[O-])c2)c1)S(C)(=O)=O	0	.	.	-26
CCN1CCN(c2ncnc3c2sc(=S)n3-c2ccccc2)CC1	1	-9	46*	22
Cc1ccccc1OCCCc1c(C)n[nH]c1C	3	.	.	.
CCOc1ccc(NC(=O)c2ccc(-n3cccn3)nc2)cc1	3	.	.	3
Cc1ccc(-c2cc(C(F)F)n3ncc(C(=O)N4CCN5CCCC5C4)c3n2)cc1 (centres undefined)	3	-26	-42	66*
O=C(c1cnc(Cl)c(Cl)c1)N1CCC(Cc2ccccc2)CC1	4	.	.	36
OC(COc1ccccc1)Cn1c2ccccc2c2ccccc21 (centres undefined)	8	-7	-13	80*
COc1ccc(/C=C(/C(=O)NCc2ccccc2)c2ccccc2)cc1	11*	-3	-6	33
